Columns and labels:
Format in all cases: biochemical
[1] = target: T1, CYP2B6 (Homo sapiens, UniProt P20813); test: index substrate turnover in pooled HLM, HPLC; conditions: microsomes
T1 sequence (P20813 1-491): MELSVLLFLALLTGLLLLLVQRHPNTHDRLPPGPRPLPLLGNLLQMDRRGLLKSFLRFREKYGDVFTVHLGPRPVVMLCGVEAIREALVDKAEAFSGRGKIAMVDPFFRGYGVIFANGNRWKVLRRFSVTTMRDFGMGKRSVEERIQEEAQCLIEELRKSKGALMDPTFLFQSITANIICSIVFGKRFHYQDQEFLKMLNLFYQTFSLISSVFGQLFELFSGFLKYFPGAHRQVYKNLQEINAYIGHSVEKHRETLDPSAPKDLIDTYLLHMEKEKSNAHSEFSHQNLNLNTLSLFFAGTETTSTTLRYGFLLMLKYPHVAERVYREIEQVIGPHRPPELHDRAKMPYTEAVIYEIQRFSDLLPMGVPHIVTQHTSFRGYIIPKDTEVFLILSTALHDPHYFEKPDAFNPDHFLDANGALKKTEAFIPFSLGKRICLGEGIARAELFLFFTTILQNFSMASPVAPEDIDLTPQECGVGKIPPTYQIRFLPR
In short: (§1)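 Pooled HLMs (53 donors) in 50 mm phosphate pH 7.5 with 5 mm MgCl2, 0.5 mm NADP and an isocitrate/isocitric dehydrogenase regenerating system. Test compound at 0–600 μm (eight levels) was dried, reconstituted in 1% methanol, with or without 20-min 37°C preincubation. Substrates: phenacetin (1A2), bupropion (2B6), taxol (2C8), dextromethorphan (2D6). Acetonitrile stop (acidified for 2B6) with IS; HPLC-UV/fluorescence; duplicates; hyperbolic nonlinear-regression IC50.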

[2] = target: T2, UGT2B7 (Homo sapiens, UniProt P16662); test: glucuronidation of index substrate in pooled HLM, HPLC-UV; conditions: without preincubation; pH 7.5, 10 mM UDPGA, alamethicin
T2 sequence (P16662 24-529): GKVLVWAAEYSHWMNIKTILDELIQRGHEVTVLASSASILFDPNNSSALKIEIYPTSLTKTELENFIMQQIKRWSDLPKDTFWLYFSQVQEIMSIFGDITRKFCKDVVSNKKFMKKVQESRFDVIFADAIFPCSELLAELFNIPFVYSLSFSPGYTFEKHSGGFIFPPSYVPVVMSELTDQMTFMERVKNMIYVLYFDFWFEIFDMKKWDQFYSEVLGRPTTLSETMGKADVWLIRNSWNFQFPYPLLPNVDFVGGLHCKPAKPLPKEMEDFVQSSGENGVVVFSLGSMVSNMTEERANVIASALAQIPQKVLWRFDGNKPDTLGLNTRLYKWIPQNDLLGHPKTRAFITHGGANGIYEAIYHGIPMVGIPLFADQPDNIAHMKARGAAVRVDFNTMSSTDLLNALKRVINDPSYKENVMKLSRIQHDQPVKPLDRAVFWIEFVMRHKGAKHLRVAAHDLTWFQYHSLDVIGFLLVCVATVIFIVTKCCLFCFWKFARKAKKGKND
In short: (§2)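 Pooled HLMs (53 donors, 50–500 μg/ml) in 50 mm phosphate pH 7.5 with 5 mm MgCl2 and alamethicin […]. Test compound at 0–250 μm (seven levels) was dried, reconstituted in 1% methanol and not preincubated. Reactions started with UDPGA (10 mm final). Substrates: AZT (UGT2B7), oxazepam (UGT2B15). Acetonitrile stop (acidified for UGT2B7) with IS; HPLC-UV; duplicates; IC50 by nonlinear regression.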

[3] = target: T3, CYP2C8 (Homo sapiens, UniProt P10632); test: index substrate turnover in pooled HLM, HPLC; conditions: microsomes
T3 sequence (P10632 1-490): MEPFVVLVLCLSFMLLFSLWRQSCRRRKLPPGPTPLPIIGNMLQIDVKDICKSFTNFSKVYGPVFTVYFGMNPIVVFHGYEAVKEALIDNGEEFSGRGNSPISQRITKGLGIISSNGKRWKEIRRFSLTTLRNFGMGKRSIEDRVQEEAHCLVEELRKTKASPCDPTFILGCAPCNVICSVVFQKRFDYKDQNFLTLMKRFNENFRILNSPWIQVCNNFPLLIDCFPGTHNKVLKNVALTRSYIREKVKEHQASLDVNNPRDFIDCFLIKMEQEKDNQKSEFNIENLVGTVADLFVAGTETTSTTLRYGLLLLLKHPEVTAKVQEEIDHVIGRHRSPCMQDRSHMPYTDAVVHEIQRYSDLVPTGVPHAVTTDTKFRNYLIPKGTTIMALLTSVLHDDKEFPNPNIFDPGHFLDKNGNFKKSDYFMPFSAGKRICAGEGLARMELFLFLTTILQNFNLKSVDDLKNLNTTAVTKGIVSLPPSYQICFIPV
In short: as §1

[4] = target: CYP2E1 (Homo sapiens, UniProt P05181); test: index substrate turnover in pooled HLM, HPLC; conditions: for IC50: human, microsomes
[5] = target: CYP2D6 (Homo sapiens, UniProt P10635); test: index substrate turnover in pooled HLM, HPLC; conditions: microsomes
In short: as §1

[6] = target: T4, CYP1A2 (Homo sapiens, UniProt P05177); test: index substrate turnover in pooled HLM, HPLC; conditions: microsomes
T4 sequence (P05177 2-516): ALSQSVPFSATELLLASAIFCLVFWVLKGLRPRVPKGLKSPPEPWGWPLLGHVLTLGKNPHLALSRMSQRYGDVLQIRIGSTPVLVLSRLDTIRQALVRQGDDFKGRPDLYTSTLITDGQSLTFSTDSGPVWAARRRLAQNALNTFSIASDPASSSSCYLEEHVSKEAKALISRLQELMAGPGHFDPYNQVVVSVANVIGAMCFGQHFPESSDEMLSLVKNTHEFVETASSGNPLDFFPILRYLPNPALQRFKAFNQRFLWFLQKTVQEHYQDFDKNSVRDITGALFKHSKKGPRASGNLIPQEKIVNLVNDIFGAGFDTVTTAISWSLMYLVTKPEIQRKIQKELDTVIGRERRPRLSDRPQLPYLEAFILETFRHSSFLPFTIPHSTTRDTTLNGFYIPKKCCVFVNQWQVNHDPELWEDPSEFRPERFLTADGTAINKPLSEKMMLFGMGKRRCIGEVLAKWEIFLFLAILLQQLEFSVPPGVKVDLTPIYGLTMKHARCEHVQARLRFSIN
In short: as §1

[7] = target: CYP2C19 (Homo sapiens, UniProt P33261); test: index substrate turnover in pooled HLM, HPLC; conditions: microsomes
[8] = target: T5, UGT2B15 (Homo sapiens, UniProt P54855); test: glucuronidation of index substrate in pooled HLM, HPLC-UV; conditions: without preincubation; pH 7.5, 10 mM UDPGA, alamethicin
T5 sequence (P54855 24-530): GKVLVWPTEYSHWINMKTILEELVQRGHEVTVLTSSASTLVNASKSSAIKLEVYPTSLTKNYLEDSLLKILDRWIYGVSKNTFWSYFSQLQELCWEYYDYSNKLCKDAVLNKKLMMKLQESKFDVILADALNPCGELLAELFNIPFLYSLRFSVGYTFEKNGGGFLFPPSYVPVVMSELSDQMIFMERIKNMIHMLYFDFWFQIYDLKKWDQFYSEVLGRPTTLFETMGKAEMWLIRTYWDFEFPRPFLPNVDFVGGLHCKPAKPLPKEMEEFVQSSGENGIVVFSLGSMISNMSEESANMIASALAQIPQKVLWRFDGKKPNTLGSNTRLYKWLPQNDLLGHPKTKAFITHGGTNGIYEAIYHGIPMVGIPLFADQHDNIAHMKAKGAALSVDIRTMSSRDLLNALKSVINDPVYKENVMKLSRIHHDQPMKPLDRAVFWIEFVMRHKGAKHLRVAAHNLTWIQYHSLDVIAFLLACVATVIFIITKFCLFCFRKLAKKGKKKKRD
In short: as §2

[9] = target: T6, UGT1A6 (Homo sapiens, UniProt P19224); test: glucuronidation of index substrate in pooled HLM, HPLC-UV; conditions: without preincubation; pH 7.5, 10 mM UDPGA, alamethicin
T6 sequence (P19224 27-532): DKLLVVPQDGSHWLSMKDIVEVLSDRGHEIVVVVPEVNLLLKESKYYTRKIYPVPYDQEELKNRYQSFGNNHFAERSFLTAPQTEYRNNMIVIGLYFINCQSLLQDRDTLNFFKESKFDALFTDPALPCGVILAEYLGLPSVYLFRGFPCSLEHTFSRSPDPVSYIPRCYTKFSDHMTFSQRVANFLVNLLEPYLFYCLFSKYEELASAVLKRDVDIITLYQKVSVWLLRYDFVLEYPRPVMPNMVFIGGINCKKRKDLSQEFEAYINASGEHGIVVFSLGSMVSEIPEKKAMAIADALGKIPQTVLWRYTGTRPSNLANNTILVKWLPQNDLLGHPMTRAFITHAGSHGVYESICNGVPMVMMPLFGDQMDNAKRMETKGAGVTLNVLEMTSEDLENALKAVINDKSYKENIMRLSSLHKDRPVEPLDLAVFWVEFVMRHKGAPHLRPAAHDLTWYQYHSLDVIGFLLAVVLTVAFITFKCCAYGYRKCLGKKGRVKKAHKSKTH

[10] = target: CYP2C9 (Homo sapiens, UniProt P11712); test: index substrate turnover in pooled HLM, HPLC; conditions: microsomes
[11] = without preincubation, 37 °C, solvent effect

Sequence of CYP2E1 (P05181 whole entry): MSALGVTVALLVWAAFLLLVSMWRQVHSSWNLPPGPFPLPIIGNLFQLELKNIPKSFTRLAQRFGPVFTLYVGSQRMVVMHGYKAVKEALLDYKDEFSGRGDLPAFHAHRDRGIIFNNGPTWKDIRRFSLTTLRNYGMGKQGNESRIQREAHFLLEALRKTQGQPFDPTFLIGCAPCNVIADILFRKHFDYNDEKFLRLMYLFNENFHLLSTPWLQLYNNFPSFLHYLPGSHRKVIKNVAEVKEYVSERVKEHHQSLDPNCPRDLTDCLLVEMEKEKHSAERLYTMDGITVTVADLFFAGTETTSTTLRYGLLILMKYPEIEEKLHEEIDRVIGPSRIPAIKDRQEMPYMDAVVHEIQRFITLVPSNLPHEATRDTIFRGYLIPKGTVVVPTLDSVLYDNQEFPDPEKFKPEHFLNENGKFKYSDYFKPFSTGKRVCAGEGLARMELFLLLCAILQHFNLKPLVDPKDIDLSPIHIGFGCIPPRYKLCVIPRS
Sequence of CYP2D6 (P10635 whole entry): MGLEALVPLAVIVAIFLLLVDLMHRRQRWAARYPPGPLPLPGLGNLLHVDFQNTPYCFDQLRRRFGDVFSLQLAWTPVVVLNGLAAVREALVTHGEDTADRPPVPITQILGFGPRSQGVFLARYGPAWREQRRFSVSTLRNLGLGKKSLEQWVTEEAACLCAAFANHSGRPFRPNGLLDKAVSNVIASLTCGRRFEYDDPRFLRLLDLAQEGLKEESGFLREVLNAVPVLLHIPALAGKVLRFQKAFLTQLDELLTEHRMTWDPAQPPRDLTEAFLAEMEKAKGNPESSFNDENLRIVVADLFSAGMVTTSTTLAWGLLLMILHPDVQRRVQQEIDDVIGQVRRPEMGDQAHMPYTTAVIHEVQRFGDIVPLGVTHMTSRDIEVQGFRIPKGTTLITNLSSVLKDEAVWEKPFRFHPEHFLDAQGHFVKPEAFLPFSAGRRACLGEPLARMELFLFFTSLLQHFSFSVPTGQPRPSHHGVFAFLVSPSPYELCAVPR
Sequence of CYP2C19 (P33261 whole entry): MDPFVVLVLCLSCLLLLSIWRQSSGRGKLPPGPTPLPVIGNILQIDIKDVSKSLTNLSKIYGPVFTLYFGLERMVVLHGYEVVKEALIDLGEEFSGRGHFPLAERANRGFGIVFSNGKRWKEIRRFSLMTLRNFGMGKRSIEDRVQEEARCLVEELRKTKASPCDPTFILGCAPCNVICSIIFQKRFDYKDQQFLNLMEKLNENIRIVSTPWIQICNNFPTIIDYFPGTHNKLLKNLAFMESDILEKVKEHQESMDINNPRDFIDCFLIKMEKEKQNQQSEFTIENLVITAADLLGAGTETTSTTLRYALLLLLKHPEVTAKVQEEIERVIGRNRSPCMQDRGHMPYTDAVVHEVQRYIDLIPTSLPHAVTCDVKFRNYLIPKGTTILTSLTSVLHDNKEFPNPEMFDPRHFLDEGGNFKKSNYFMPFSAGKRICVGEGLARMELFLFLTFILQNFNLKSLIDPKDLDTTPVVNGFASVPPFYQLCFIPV
Sequence of CYP2C9 (P11712 whole entry): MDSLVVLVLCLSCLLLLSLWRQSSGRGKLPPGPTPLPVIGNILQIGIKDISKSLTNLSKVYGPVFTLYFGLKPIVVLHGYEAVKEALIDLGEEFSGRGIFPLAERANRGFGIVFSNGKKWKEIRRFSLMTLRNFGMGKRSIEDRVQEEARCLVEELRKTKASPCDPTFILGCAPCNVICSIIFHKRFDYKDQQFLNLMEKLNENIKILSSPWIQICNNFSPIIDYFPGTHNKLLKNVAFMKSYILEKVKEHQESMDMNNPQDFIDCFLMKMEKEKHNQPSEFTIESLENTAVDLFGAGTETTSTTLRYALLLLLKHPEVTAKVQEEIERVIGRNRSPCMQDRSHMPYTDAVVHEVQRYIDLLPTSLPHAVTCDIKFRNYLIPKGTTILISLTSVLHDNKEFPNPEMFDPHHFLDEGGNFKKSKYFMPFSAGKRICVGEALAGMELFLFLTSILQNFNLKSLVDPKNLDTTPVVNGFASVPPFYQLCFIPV

| IC50 [1] [µM] | IC50 [2] [µM] | IC50 [3] [µM] | IC50 [4] [µM] | IC50 [5] [µM] | IC50 [6] [µM] | IC50 [7] [µM] | IC50 [8] [µM] | IC50 [9] [µM] | IC50 [10] [µM] | MEOH / W/O (%) [4, 11] | DMSO / W/O (%) [4, 11] | Structure (SMILES) |
| --- | --- | --- | --- | --- | --- | --- | --- | --- | --- | --- | --- | --- |
| 103 | > 250 | 2.5 | 89.3 | 153 | 3.5 | 47.9 | > 250 | > 250 | 28.9 | – | – | O=c1cc(-c2ccc(O)c(O)c2)oc2cc(O)cc(O)c12 [luteolin] |
| 89.2 | – | 2.4 | 66.2 | 234 | 5.2 | 140 | > 250 | – | – | – | – | O=c1c(O)c(-c2ccc(O)c(O)c2)oc2cc(O)cc(O)c12 [quercetin] |
| – | – | – | – | – | – | – | – | – | – | 0.63 % (v/v) | – | CO [methanol] |
| – | – | – | – | – | – | – | – | – | – | – | 0.06 % (v/v) | C[S+](C)[O-] [DMSO] |
